These results are taken from ChEMBL document CHEMBL3352209, “Chroman-4-one- and chromone-based sirtuin 2 inhibitors with antiproliferative properties in cancer cells” (J Med Chem, 2014).

pIC50: −log10 of the molar value. Calls of active or inactive are those of the source. No cut-off for these calls is given here.

For data set [1], the target named is T1, NAD-dependent protein deacetylase sirtuin-2 (Homo sapiens) (UniProt Q8IXJ6).
T1 sequence (whole entry): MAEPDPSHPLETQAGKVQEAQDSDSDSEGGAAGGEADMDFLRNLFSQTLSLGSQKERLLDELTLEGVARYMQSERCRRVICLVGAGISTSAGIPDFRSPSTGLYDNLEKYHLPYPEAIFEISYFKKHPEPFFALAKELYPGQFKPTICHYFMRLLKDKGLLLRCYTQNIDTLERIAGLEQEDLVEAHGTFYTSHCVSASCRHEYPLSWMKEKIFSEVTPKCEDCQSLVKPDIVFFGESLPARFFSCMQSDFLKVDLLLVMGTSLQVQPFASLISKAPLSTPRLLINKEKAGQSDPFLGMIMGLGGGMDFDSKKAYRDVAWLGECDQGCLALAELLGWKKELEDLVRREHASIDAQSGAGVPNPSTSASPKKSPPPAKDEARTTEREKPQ
Nature of the data set: Inhibition of recombinant GST-tagged sirtuin-2 (unknown origin) using KI179 as substrate at 200 uM after 1 hr by fluorescence assay. An outline of the steps:
(§1)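 Recombinant GST-SIRT2 with Fluor de Lys KI179 acetyl-peptide at 0.7 Km (Km 198 μM) and NAD+ at 0.9 Km in HDAC buffer with 1 mg/mL BSA. Compound in DMSO (5% v/v) preincubated 5 min at room temperature, enzyme added, 1 h at 37 °C; developer plus 2 mM nicotinamide 45 min at 37 °C; fluorescence ex 370/em 460 nm. Single-point inhibition at 200 μM, n = 3; IC50 with 95% CI where inhibition >80%.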

For data set [2], the target named is T2, NAD-dependent protein deacetylase sirtuin-2 (Homo sapiens, UniProt Q8IXJ6).
T2 sequence (Q8IXJ6 whole entry): T1 sequence (whole entry)
Kind of data set: Inhibition of recombinant GST-tagged sirtuin-2 (unknown origin) using KI179 as substrate after 1 hr by fluorescence assay. An outline of the steps:
as §1

Data set [3] concerns the target T1, NAD-dependent protein deacetylase sirtuin-2 (Homo sapiens). Nature of the data set: Inhibition of sirtuin-2 (unknown origin) by SIRTainty assay in presence of NAD+. The conditions noted are these: concentration not given here. Put shortly:
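SIRT2 run in the SIRTainty kit, which uses nicotinamidase to detect nicotinamide released from NAD+, with and without NAD+. Fluorescence ex 405/em 460 nm, given as percent inhibition of the NAD+-dependent signal.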

For data set [4] the target is unchanged. Nature of the data set: Inhibition of SIRT2 in human MCF7 cells assessed as alpha-tubulin acetylation after 6 to 18 hrs by Western blotting analysis. It counts as cell-based. An outline of the steps:
(§2)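 MCF-7 cells seeded 10⁵/well, dosed 24 h later with compound plus 40 nM Trichostatin A, or 0.5% DMSO, for 6 or 18 h. Lysates separated by SDS-PAGE and blotted with acetylated α-tubulin and total α-tubulin mouse monoclonals, HRP anti-mouse and ECL detection; mean ± SEM of three independent experiments.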
(In general: In western blotting, separated proteins are transferred to a membrane and probed.)

In data set [5] the test system is MCF7. Kind of data set: Induction of apoptosis in human MCF7 cells at 100 uM after 18 hrs by propidium iodide staining-based flow cytometry. It counts as functional, cell-based.
In data set [6] the test system is A549. Nature of the data set: Cell cycle arrest in human A549 cells assessed as reduction in G2 phase at 100 uM after 18 hrs by propidium iodide staining-based flow cytometry. The class given is functional. Put shortly: (§3)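 A549 or MCF-7 cells seeded 0.6 × 10⁶/well 6 h before exposure to compound or 0.5% DMSO vehicle for 18 h. DNA content measured by propidium iodide staining and flow cytometry, giving percent of cells in G1/G0, S and G2/M; mean ± SEM of two to four independent experiments; one-way ANOVA with Tukey test.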
(In flow cytometry, cells or beads pass a laser one at a time.)

The test system of data set [7] is A549. Nature of the data set: Antiproliferative activity against human A549 cells at 1 to 100 uM after 48 hrs by sulforhodamine B assay. It counts as functional, cell-based. Put shortly:
(§4)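 A549 and MCF-7 cells (DMEM, 10% FCS, penicillin/streptomycin, 37 °C, 5% CO2) seeded 3000 cells/well 24 h before dosing; 0–100 μM compound or 0.5% DMSO vehicle for 48 h (A549) or 72 h (MCF-7). Growth read by sulforhodamine B staining; mean ± SEM of two to three independent experiments; ANOVA with Tukey test.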
A general note: The SRB assay estimates cell density from bound dye.

Data set [8] deals with T1, NAD-dependent protein deacetylase sirtuin-2 (Homo sapiens). Nature of the data set: Inhibition of SIRT2 in human MCF7 cells assessed as alpha-tubulin acetylation at 50 to 100 uM after 18 hrs by Western blotting analysis. The class given is cell-based. Put shortly:
as §2

Data set [9] has as its system MCF7. Nature of the data set: Antiproliferative activity against human MCF7 cells at 1 to 100 uM after 72 hrs by sulforhodamine B assay. The class given is functional, cell-based. An outline of the steps: as §4
In data set [10] the test system is A549. Kind of data set: Induction of apoptosis in human A549 cells at 100 uM after 18 hrs by propidium iodide staining-based flow cytometry. It counts as functional, cell-based.
For data set [11], the system named is MCF7. Nature of the data set: Cell cycle arrest in human MCF7 cells assessed as accumulation at G1/G0 phase at 100 uM after 18 hrs by propidium iodide staining-based flow cytometry. The class given is functional. Put shortly: as §3
The test system of data set [12] is A549. Nature of the data set: Cell cycle arrest in human A549 cells assessed as accumulation at G1/G0 phase at 100 uM after 18 hrs by propidium iodide staining-based flow cytometry. It counts as functional. Put shortly: as §3
Data set [13] deals with MCF7. Nature of the data set: Antiproliferative activity against human MCF7 cells at >=50 uM after 48 hrs by sulforhodamine B assay. The class given is functional, cell-based.
In data set [14] the test system is MCF7. Nature of the data set: Induction of apoptosis in human MCF7 cells at 50 uM after 18 hrs by propidium iodide staining-based flow cytometry. The class given is functional, cell-based.
The subject of data set [15] is A549. Nature of the data set: Induction of apoptosis in human A549 cells at 50 uM after 18 hrs by propidium iodide staining-based flow cytometry. It counts as functional, cell-based.
The subject of data set [16] is A549. Kind of data set: Antiproliferative activity against human A549 cells at 10 uM after 48 hrs by sulforhodamine B assay. It counts as functional, cell-based.
In data set [17] the test system is MCF7. Kind of data set: Antiproliferative activity against human MCF7 cells at 10 uM after 72 hrs by sulforhodamine B assay.
Data set [18] concerns A549. Nature of the data set: Antiproliferative activity against human A549 cells at >=50 uM after 48 hrs by sulforhodamine B assay. It counts as functional, cell-based.
In data set [19] the target is T1, NAD-dependent protein deacetylase sirtuin-2 (Homo sapiens). The settings on record: MCF7, 25 to 100 uM.
Data set [20] concerns MCF7. Nature of the data set: Cell cycle arrest in human MCF7 cells assessed as accumulation at G1/G0 phase at 50 uM after 18 hrs by propidium iodide staining-based flow cytometry. It counts as functional. An outline of the steps: as §3
In data set [21] the test system is MCF7. Kind of data set: Cytotoxicity against human MCF7 cells at 100 uM after 18 hrs. It counts as cell-based. The conditions noted are these: mcf7, 18 h.
Data set [22] deals with A549. Kind of data set: Cell cycle arrest in human A549 cells assessed as accumulation at G1/G0 phase at 50 uM after 18 hrs by propidium iodide staining-based flow cytometry. The class given is functional. An outline of the steps: as §3

For orientation: inhibition means the change of the read-out against control, counted positive when it falls. One may read the pIC50 as the negative decadic logarithm of the IC50, by convention in mol/L. For `CC(=O)Nc1c(CCc2ccccc2)oc2c(Br)cc(Cl)cc2c1=O`, the inhibition in data set [1] amounted to 81%. The pIC50 in data set [2] is 4.54.
As for `O=C1CC(CCc2ccc3ncccc3c2)Oc2c(Br)cc(Cl)cc21` (stereo unspecified), the inhibition in data set [1] was found to be 56%.
As for `CC(C)NC(=O)CCCC1CC(=O)c2cc(Cl)cc(Br)c2O1` (stereo unspecified), the inhibition in data set [1] amounted to 23%.
For `O=C1CC(CCc2ccccn2)Oc2c(Br)cc(Cl)cc21` (stereo unspecified), in [1], the inhibition stood at 74%.
For `O=C1CC(CCc2ccncc2)Oc2c(Br)cc(Cl)cc21` (stereo unspecified), in data set [1], the inhibition is 73%.
Same read-out and setting: for `O=C1CC(CCCCCO)Oc2c(Br)cc(Cl)cc21` (stereo unspecified) the value was 67%.
For the compound `O=C1CC(CCCN2CCOCC2)Oc2c(Br)cc(Cl)cc21` (stereo unspecified), the inhibition in [3] turned out to be 17%.
With `O=C1CC(CCc2ccc3[nH]c(=O)ccc3c2)Oc2c(Br)cc(Cl)cc21` (stereo unspecified), in data set [1], the inhibition was found to be 59%.
For `Cc1noc(CCC2CC(=O)c3cc(Cl)cc(Br)c3O2)n1` (stereo unspecified), the inhibition entry was “Dose-dependent effect” in data set [4] and 77% in data set [1]. The outcome with MCF7 [5] and with A549 [10] was inactive. In addition, the outcome in the data set with A549 [6], in the data set with MCF7 [11] and in the data set with A549 [12] was Active. In addition, the pIC50 in [2] was 4.91. The “growth inhibition (GI)” value in the data set on A549 [7] and in the data set with MCF7 [9] was “Active” each time. For the same compound, the inhibition entry in data set [8] was “Active”.
Take `O=C(CCCC1CC(=O)c2cc(Cl)cc(Br)c2O1)NCc1ccccc1` (stereo unspecified): the inhibition in data set [1] stood at 39%.
On the same count and under the same terms, the figure for `Nc1c(CCc2ccccc2)oc2c(Br)cc(Cl)cc2c1=O` is 79%.
Same read-out and setting: for `CNC(=O)CCC1CC(=O)c2cc(Cl)cc(Br)c2O1` (stereo unspecified) the value was 0.2%; for `O=C1CC(CCCO)Oc2c(Br)cc(Cl)cc21` (stereo unspecified), 18%.
On to `COC(=O)CCC1CC(=O)c2cc(Cl)cc(Br)c2O1` (stereo unspecified), for which, in data set [1], the inhibition came to 80%. Further, the pIC50 in data set [2] is 5.02.
Consider `CCCCCC1CC(=O)c2cc(Br)ccc2O1` (stereo unspecified), for which the inhibition in data set [1] is 69%.
With `O=C(O)CCC1CC(=O)c2cc(Cl)cc(Br)c2O1` (stereo unspecified), the inhibition in [1] is 6.8%.
The same measure, in the same setting: the figure for `N#Cc1c(CCc2ccccc2)oc2c(Br)cc(Cl)cc2c1=O` is 50%.
Still for that read-out and setting: the figure for `O=C1CC(CCCCO)Oc2c(Br)cc(Cl)cc21` (stereo unspecified) is 52%.
As to `O=C1CC(CCCN2CCCCC2)Oc2c(Br)cc(Cl)cc21` (stereo unspecified), the inhibition in data set [3] was found to be 40%.
`CNC(=O)CCCC1CC(=O)c2cc(Cl)cc(Br)c2O1` (stereo unspecified): the inhibition in data set [1] stood at 39%.
Turning to `CCCCCC1CC(=O)c2cc(Br)cc(Cl)c2O1` (stereo unspecified), in data set [1], the inhibition amounted to 96%. In data set [2], the negative logarithm of the IC50 (pIC50) was 5.74.
With `Cc1noc(CCCC2CC(=O)c3cc(Cl)cc(Br)c3O2)n1` (stereo unspecified), in data set [1], the inhibition was 49%.
Same read-out and setting: for `O=C(O)CCCC1CC(=O)c2cc(Cl)cc(Br)c2O1` (stereo unspecified) the value was 7.6%.
Regarding `COC(=O)CCCC1CC(=O)c2cc(Cl)cc(Br)c2O1` (stereo unspecified), the inhibition in [1] is 90%. Further, the negative logarithm of the IC50 (pIC50) in data set [2] is 5.70.
As to `N/C=C1\C(=O)c2cc(Cl)cc(Br)c2OC1CCc1ccccc1` (stereo unspecified), in data set [1], the inhibition was found to be 76%.
Consider `O=C1CC(CCc2cccnc2)Oc2c(Br)cc(Cl)cc21` (stereo unspecified), for which the “growth inhibition (GI)” value in the data set with MCF7 [13], in the data set on A549 [16], in the data set on MCF7 [17], in the data set on A549 [18], with A549 [7] and in the data set with MCF7 [9] was “Active” throughout. Moreover, the outcome with MCF7 [14] and in the data set with A549 [15] was inactive. In addition, the inhibition result is “Dose-dependent effect” in [4] and 86% in data set [1]. The pIC50 in data set [2] was 5.43. In data set [19], the inhibition entry was “Active”. Besides, the outcome with MCF7 [20] and in the data set with A549 [22] was Active. In the data set on MCF7 [21], the Activity entry is “Toxic”.
Turning to `COCCOCC1CC(=O)c2cc(Cl)cc(Br)c2O1` (stereo unspecified), the inhibition in [1] is 33%.
On the same count and under the same terms, for `CN(C)C(=O)CCCC1CC(=O)c2cc(Cl)cc(Br)c2O1` (stereo unspecified) the value was 53%.
